Test results published in ChEMBL document CHEMBL1157126, “Synthesis and biological activity of N(4)-phenylsubstituted-6-(2,4-dichloro phenylmethyl)-7H-pyrrolo[2,3-d]pyrimidine-2,4-diamines as vascular endothelial growth factor receptor-2 inhibitors and antiangiogenic and antitumor agents” (Bioorg Med Chem, 2010).
Activity calls are given as the source filed them. The rule behind the calls is not given here.

How the values were obtained:
[1] = target: Vascular endothelial growth factor receptor 1 (Homo sapiens, UniProt P17948); experiment: Inhibition of VEGFR1 phosphorylation in human A498 cells after 10 mins by FLISA; type: cell-based
A-431 = experiment: Antiproliferative activity against human A431 cells after 48 hrs by quant dye staining-based UV spectroscopy; type: functional, cell-based; conditions: A-431, 48 h
[2] = target: T1, Vascular endothelial growth factor receptor 2 (Homo sapiens, UniProt P35968); experiment: Inhibition of VEGFR2 phosphorylation in human U251 cells after 10 mins by FLISA; type: cell-based, U-251
[3] = target: Epidermal growth factor receptor (Homo sapiens, UniProt P00533); experiment: Inhibition of EGFR phosphorylation in human A431 cells after 10 mins by FLISA; type: cell-based, A-431
[4] = target: T2, Platelet-derived growth factor receptor beta (Homo sapiens, UniProt P09619); experiment: Inhibition of PDGFRbeta phosphorylation in human SF539 cells after 10 mins by FLISA
[5] = target: T1, Vascular endothelial growth factor receptor 2; experiment: Ratio of semaxanib IC50 to compound IC50 for VEGFR2 phosphorylation in human U251 cells; type: cell-based; conditions: U-251
B16-F10 [6] = experiment: Antitumor activity against mouse B16F10 cells xenografted in NCr nu/nu mouse assessed as inhibition of tumor growth at 35 mg/kg, ip administered after 9 days of tumor implantation for weekly 3 times measured on day 28 post-implantation; type: functional, organism-based; parameters: dose 35 mg/kg
Method in brief: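 B16-F10 cells (50,000) implanted SQ behind the ear of 8-week-old male athymic NCr nu/nu mice, 5–6/group, two experiments. IP dosing in sterile water (from 30 mM DMSO stocks) Mon/Wed/Fri from day 9; water-only shams. Length, width and depth measured by calipers three times weekly; volume = L×W×D. Growth rate is the linear-regression slope from day 9 to day 28. Mean ± SEM, one-way ANOVA.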

B16-F10 [7] = experiment: Antitumor activity against mouse B16F10 cells xenografted in NCr nu/nu mouse assessed as inhibition of lung metastasis at 35 mg/kg, ip administered after 9 days of tumor implantation for weekly 3 times measured on day 28 post-implantation by hematoxylin-eosin staining; type: functional, organism-based; parameters: dose 35 mg/kg
Method in brief: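 Male athymic NCr nu/nu mice (8 weeks) received 50,000 B16-F10 cells SQ behind the ear, 5–6/group, two experiments. Drug given IP in sterile water (from 30 mM DMSO stocks) Mon/Wed/Fri starting day 9; shams received water. On day 28 lungs excised, formalin-fixed, paraffin-embedded. Metastases per lung lobe counted on three H&E sections. Mean ± SEM, one-way ANOVA with Neuman-Keuls.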

B16-F10 [8] = experiment: Antitumor activity against mouse B16F10 cells xenografted in NCr nu/nu mouse assessed as antiangiogenic activity-related decrease in tumor vascularity at 35 mg/kg, ip administered after 9 days of tumor implantation for weekly 3 times measured on day 28 post-implantation; type: functional, organism-based; parameters: dose 35 mg/kg
Method in brief: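 50,000 B16-F10 melanoma cells injected SQ behind the ear of 8-week-old male athymic NCr nu/nu mice, 5–6 animals/group, two experiments. IP dosing in sterile water (from 30 mM DMSO stocks) Mon/Wed/Fri from day 9; shams got water. Tumors excised day 28, formalin-fixed, paraffin-embedded, H&E stained. Vessels counted per unit area in 5 fields at 100× and averaged. Mean ± SEM, one-way ANOVA, Neuman-Keuls.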

[9] = target: T2, Platelet-derived growth factor receptor beta; experiment: Inhibition of PDGF-stimulated PDGFRbeta phosphorylation expressed in human SF-539 cells by chemiluminescence assay
B16-F10 [10] = conditions: Mus musculus, 10 mg/kg
B16-F10 [11] = conditions: Mus musculus, 10 mg/kg; remark: listed apart in the source
B16-F10 [12] = conditions: Mus musculus, 10 mg/kg; remark: listed apart in the source

T2 sequence (P09619 whole entry): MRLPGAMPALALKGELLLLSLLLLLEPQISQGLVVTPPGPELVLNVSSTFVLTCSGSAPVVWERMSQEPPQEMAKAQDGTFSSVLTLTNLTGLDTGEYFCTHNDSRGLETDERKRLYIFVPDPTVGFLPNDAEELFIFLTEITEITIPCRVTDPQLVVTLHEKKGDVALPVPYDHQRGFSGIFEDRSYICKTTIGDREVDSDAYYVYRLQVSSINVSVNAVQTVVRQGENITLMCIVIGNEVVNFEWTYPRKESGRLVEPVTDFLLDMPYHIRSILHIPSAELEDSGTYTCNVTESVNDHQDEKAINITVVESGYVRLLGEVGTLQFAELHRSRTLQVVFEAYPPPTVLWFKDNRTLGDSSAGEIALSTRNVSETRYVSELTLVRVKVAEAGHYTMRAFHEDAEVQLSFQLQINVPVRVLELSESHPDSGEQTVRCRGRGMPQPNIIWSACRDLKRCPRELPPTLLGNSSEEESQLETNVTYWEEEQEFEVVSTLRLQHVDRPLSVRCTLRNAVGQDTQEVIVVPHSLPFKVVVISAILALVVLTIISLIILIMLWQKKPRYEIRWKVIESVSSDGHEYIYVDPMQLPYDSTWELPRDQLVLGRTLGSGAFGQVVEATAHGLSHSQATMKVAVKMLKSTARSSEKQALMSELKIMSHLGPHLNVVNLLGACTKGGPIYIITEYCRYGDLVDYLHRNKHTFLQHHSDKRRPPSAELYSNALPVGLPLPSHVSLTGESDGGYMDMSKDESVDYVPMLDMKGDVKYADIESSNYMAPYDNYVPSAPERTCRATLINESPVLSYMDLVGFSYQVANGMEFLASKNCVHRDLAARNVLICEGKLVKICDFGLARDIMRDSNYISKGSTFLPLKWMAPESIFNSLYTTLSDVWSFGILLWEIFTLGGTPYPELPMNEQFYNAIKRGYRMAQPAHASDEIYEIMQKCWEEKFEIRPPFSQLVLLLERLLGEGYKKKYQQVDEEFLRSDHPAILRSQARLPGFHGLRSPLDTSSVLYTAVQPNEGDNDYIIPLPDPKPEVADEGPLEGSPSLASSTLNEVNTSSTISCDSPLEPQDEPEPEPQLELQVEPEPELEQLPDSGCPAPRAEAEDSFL
T1 sequence (P35968 whole entry): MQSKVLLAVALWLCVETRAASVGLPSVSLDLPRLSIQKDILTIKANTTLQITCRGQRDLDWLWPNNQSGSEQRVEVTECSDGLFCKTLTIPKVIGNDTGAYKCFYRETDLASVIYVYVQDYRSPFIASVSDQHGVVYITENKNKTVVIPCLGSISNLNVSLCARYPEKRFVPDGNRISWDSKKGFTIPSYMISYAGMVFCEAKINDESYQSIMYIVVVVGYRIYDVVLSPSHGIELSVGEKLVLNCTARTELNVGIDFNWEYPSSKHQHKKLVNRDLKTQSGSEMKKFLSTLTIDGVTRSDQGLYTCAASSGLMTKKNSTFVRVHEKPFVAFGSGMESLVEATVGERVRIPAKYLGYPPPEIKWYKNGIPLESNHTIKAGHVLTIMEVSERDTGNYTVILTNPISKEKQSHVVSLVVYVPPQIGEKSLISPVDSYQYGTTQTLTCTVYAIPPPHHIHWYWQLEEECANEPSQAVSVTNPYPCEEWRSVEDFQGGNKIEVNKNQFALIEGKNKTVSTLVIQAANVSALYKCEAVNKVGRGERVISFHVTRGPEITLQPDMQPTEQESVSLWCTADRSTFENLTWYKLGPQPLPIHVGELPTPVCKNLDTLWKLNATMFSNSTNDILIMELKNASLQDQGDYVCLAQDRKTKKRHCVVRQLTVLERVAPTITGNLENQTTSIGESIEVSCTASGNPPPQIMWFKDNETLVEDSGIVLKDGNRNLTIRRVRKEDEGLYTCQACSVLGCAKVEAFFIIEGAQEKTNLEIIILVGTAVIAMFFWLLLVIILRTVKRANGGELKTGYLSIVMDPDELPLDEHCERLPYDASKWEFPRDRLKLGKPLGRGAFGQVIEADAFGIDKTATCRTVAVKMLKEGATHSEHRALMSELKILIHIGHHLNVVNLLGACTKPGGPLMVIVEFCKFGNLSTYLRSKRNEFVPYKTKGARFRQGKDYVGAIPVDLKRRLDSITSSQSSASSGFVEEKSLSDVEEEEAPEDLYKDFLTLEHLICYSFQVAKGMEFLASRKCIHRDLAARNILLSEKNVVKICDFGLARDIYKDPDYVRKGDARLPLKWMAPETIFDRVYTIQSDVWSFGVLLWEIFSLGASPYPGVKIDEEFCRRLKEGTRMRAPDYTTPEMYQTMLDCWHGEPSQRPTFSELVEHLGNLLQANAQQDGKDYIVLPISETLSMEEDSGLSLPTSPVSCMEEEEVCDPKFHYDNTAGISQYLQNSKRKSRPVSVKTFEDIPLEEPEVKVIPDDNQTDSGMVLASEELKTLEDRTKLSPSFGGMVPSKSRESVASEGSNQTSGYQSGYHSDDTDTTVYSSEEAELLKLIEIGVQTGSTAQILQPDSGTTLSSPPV
Chain of Vascular endothelial growth factor receptor 1 (P17948 whole entry): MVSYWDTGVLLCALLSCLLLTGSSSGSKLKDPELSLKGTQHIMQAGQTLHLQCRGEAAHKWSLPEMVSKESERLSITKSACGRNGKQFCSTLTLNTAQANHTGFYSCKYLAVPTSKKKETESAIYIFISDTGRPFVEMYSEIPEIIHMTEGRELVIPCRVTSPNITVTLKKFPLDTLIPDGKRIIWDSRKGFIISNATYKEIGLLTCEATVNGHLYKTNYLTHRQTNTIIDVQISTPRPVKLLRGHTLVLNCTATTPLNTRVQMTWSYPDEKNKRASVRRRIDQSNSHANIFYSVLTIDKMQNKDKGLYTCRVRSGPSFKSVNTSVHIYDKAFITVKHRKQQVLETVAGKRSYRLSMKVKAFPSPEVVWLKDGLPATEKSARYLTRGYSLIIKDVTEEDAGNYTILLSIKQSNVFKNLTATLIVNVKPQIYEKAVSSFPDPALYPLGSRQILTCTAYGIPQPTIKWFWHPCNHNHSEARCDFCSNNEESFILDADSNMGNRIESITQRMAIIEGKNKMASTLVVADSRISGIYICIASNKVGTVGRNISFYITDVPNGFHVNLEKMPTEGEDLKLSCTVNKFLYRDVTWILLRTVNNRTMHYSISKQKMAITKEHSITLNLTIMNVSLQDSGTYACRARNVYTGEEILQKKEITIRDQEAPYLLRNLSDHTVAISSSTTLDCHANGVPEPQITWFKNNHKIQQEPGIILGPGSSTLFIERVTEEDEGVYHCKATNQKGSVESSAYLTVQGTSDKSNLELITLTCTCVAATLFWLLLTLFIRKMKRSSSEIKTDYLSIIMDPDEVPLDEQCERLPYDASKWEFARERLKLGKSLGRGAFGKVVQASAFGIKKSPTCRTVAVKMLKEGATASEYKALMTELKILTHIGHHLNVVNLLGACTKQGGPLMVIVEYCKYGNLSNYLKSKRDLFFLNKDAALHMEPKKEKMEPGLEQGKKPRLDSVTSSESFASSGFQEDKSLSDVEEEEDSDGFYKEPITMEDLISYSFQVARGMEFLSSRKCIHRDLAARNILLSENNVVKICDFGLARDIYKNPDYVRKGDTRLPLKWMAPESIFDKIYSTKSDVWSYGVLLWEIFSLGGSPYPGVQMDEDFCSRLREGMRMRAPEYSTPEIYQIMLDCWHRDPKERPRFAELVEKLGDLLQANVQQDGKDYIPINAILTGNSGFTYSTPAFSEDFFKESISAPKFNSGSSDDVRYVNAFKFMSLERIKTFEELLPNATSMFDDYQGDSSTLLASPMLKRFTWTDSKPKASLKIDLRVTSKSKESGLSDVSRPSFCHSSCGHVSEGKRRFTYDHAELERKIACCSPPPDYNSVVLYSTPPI
Chain of Epidermal growth factor receptor (P00533 whole entry): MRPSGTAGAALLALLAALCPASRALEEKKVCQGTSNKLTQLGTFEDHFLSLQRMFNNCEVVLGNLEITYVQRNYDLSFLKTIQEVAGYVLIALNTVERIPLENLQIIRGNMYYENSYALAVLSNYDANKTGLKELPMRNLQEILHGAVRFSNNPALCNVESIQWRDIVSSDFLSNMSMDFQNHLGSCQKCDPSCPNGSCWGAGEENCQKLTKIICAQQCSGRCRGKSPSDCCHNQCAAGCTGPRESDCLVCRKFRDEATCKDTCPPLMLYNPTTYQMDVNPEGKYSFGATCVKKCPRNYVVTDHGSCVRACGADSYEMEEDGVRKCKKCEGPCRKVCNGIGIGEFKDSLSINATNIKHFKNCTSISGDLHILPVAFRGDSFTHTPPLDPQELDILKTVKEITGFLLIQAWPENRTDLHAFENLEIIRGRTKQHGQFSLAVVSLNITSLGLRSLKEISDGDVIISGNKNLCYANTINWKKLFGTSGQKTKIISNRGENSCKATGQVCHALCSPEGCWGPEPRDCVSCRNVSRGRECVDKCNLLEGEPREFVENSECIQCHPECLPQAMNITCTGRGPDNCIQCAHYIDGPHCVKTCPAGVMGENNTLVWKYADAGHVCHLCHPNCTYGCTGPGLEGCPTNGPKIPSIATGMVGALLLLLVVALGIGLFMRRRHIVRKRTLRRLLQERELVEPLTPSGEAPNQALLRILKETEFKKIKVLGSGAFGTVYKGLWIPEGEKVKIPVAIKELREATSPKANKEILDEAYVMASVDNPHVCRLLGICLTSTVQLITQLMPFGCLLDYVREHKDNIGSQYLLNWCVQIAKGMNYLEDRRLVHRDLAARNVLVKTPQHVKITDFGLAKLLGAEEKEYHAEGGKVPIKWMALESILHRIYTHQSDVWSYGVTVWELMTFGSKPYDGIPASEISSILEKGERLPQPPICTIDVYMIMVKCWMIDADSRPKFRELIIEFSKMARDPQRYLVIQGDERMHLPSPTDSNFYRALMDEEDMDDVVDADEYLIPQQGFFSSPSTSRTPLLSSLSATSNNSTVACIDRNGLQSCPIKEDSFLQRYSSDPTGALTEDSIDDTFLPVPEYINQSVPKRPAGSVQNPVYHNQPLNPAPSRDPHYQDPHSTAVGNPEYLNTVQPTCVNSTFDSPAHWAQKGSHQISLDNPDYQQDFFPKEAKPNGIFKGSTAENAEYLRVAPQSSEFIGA

| SMILES | IC50 [1] | IC50 (A-431) | IC50 [2] | IC50 [3] | IC50 [4] | Ratio IC50 [5] | IC50 [9] | inhibition (B16-F10 [6]) | inhibition (B16-F10 [7]) | inhibition (B16-F10 [8]) | inhibition (B16-F10 [10]) | inhibition (B16-F10 [11]) | inhibition (B16-F10 [12]) |
| --- | --- | --- | --- | --- | --- | --- | --- | --- | --- | --- | --- | --- | --- |
| Nc1nc(Nc2ccc(C(F)(F)F)c(F)c2)c2cc(Cc3ccc(Cl)cc3Cl)[nH]c2n1 | > 300 µM | 13.8 µM | 113 µM | 91.7 µM | > 300 µM | – | – | – | – | – | – | – | – |
| Cc1ccccc1Cc1cc2c(Nc3cccc(Br)c3)nc(N)nc2[nH]1 | – | – | – | – | > 50 µM | – | – | Active | Active | Active | – | – | – |
| C#Cc1cccc(Nc2nc(N)nc3[nH]c(Cc4ccc(Cl)cc4Cl)cc23)c1 | > 300 µM | 9.5 µM | 85.6 µM | 55.2 µM | > 300 µM | – | – | – | – | – | – | – | – |
| FC(F)(F)c1cccc(Nc2ncnc3[nH]c(Cc4ccc(Cl)cc4Cl)cc23)c1 | > 300 µM | > 300 µM | > 300 µM | 33.1 µM | 110 µM | – | – | – | – | – | – | – | – |
| Nc1nc(Nc2ccc(Br)cc2Cl)c2cc(Cc3ccc(Cl)cc3Cl)[nH]c2n1 | > 300 µM | 16.2 µM | 0.1 µM | > 300 µM | > 300 µM | 100 | – | Active | Active | Active | – | – | – |
| C#Cc1cccc(Nc2ncnc3[nH]c(Cc4ccc(Cl)cc4Cl)cc23)c1 | > 300 µM | > 300 µM | > 300 µM | > 300 µM | 142 µM | – | – | – | – | – | – | – | – |
| Cc1ccccc1Cc1cc2c(Nc3cccc(Br)c3)ncnc2[nH]1 | > 300 µM | 9.5 µM | 27.2 µM | > 300 µM | 182 µM | – | – | – | – | – | – | – | – |
| Cc1[nH]c(/C=C2\C(=O)Nc3ccccc32)c(C)c1CCC(=O)O [ORANTINIB] | – | – | – | – | – | – | 0.1 µM | – | – | – | Active | Active | Active |
| COc1ccc(OC)c(Cc2cc3c(Nc4cccc(Br)c4)ncnc3[nH]2)c1 | > 300 µM | 191 µM | > 300 µM | > 300 µM | 171 µM | – | – | – | – | – | – | – | – |

Further lines, with some results ahead:

| IC50 [1] | IC50 (A-431) | IC50 [2] | IC50 [3] | IC50 [4] | Ratio IC50 [5] | IC50 [9] | SMILES | inhibition (B16-F10 [6]) | inhibition (B16-F10 [7]) | inhibition (B16-F10 [8]) | inhibition (B16-F10 [10]) | inhibition (B16-F10 [11]) | inhibition (B16-F10 [12]) |
| --- | --- | --- | --- | --- | --- | --- | --- | --- | --- | --- | --- | --- | --- |
| 163 µM | 45.2 µM | 0.3 µM | 162 µM | 183 µM | 40 | – | Nc1nc(Nc2cccc(F)c2)c2cc(Cc3ccc(Cl)cc3Cl)[nH]c2n1 | – | – | – | – | – | – |
| 156 µM | 195 µM | > 300 µM | 27.2 µM | > 300 µM | – | – | Nc1nc(Nc2cccc(C(F)(F)F)c2)c2cc(Cc3ccc(Cl)cc3Cl)[nH]c2n1 | – | – | – | – | – | – |
| 151 µM | 4.5 µM | > 300 µM | > 300 µM | 220 µM | – | – | Clc1ccc(Cc2cc3c(Nc4cccc(Br)c4)ncnc3[nH]2)c(Cl)c1 | – | – | – | – | – | – |
| 163 µM | 160 µM | > 300 µM | 96.4 µM | 43 µM | – | – | CC(C)c1ccccc1Nc1nc(N)nc2[nH]c(Cc3ccc(Cl)cc3Cl)cc12 | – | – | – | – | – | – |
| 157 µM | 26.2 µM | 1.4 µM | 45.6 µM | 175 µM | 8 | – | CC(C)c1ccc(Nc2nc(N)nc3[nH]c(Cc4ccc(Cl)cc4Cl)cc23)cc1 | – | – | – | – | – | – |
| 70.9 µM | 4.9 µM | 45.7 µM | 2.5 µM | 24.6 µM | 0.26 | – | Nc1nc(Nc2ccc(Cl)cc2F)c2cc(Cc3ccc(Cl)cc3Cl)[nH]c2n1 | – | – | – | – | – | – |
